Measured values as given in ChEMBL document CHEMBL1152827, “Bis-pyrazolines: synthesis, characterization and antiamoebic activity as inhibitors of growth of Entamoeba histolytica” (Eur J Med Chem, 2009).

Key:
[1] = system: Entamoeba histolytica; test: Antiamoebic activity against Entamoeba histolytica HM-1:IMSS trophozoites after 72 hrs by microdilution method; type: functional, organism-based
Summary of the method: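 E. histolytica HM1:IMSS trophozoites grown in TYIS-33 medium. Compounds dissolved in DMSO, diluted in medium to 1 mg/ml, then two-fold serial dilutions. Inoculum 1.7 × 10⁴ organisms/well. Plates gassed with N₂ and held at 37 °C for 72 h. Amoebae fixed in cold MeOH and stained with eosin, dye released with 0.1 N NaOH, OD read at 490 nm. Percent inhibition plotted against log dose; IC50 from linear regression.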

[2] = Cytotoxicity against human kidney epithelial cells after 44 hrs by MTT assay; type: cell-based; settings: Epithelial cell
[3] = Selectivity index, ratio of IC50 for human kidney epithelial cells to IC50 for Entamoeba histolytica HM-1:IMSS trophozoites; set-up: species or system Epithelial cell
Summary of the method: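 Safety index calculated as IC50 in human kidney epithelial cells (MTT, 44 h plus 4 h) divided by IC50 against E. histolytica HM1:IMSS (72 h eosin-stained microdilution assay).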

Row | Compound | IC50 [1] [nM] | IC50 [2] [nM] | Ratio IC50 [3]
1 | S=C(N1CCCC1)N1N=C(c2ccccc2)CC1c1ccc(C2CC(c3ccccc3)=NN2C(=S)N2CCCC2)cc1 (configuration not stated) | > 1800 | > 90000 | >50
2 | O=[N+]([O-])c1ccc(NC(=S)N2N=C(c3ccccc3)CC2c2ccc(C3CC(c4ccccc4)=NN3C(=S)Nc3ccc([N+](=O)[O-])cc3)cc2)cc1 (configuration not stated) | 420 | > 90000 | >214
3 | S=C(NC1CCCC1)N1N=C(c2ccccc2)CC1c1ccc(C2CC(c3ccccc3)=NN2C(=S)NC2CCCC2)cc1 (configuration not stated) | > 1800 | > 90000 | >50
4 | S=C(NC1CCCCCCC1)N1N=C(c2ccccc2)CC1c1ccc(C2CC(c3ccccc3)=NN2C(=S)NC2CCCCCCC2)cc1 (configuration not stated) | 920 | > 90000 | >97.8
5 | NC(=S)N1N=C(c2ccccc2)CC1c1ccc(C2CC(c3ccccc3)=NN2C(N)=S)cc1 (configuration not stated) | 1570 | > 90000 | >57.3
6 | Cc1cccc(NC(=S)N2N=C(c3ccccc3)CC2c2ccc(C3CC(c4ccccc4)=NN3C(=S)Nc3cccc(C)c3)cc2)c1 (configuration not stated) | > 1800 | > 90000 | >50
7 | Fc1ccc(NC(=S)N2N=C(c3ccccc3)CC2c2ccc(C3CC(c4ccccc4)=NN3C(=S)Nc3ccc(F)cc3F)cc2)c(F)c1 (configuration not stated) | 620 | > 90000 | >145
8 | S=C(NC1CCCCC1)N1N=C(c2ccccc2)CC1c1ccc(C2CC(c3ccccc3)=NN2C(=S)NC2CCCCC2)cc1 (configuration not stated) | 1160 | > 90000 | >77.6
9 | Cc1ccc(NC(=S)N2N=C(c3ccccc3)CC2c2ccc(C3CC(c4ccccc4)=NN3C(=S)Nc3ccc(C)cc3)cc2)cc1 (configuration not stated) | > 1800 | > 90000 | >50
10 | CN(Cc1ccccc1)C(=S)N1N=C(c2ccccc2)CC1c1ccc(C2CC(c3ccccc3)=NN2C(=S)N(C)Cc2ccccc2)cc1 (configuration not stated) | > 1800 | > 90000 | >50
11 | Cc1ncc([N+](=O)[O-])n1CCO [METRONIDAZOLE] | – | > 100000 | >55.55
